TbMetRS inhib – T. brucei MetRS inhibitors, primary screen, biochemical, luminescence | purified T. brucei MetRS, ATP depletion, Kinase-Glo luminescence | actives 0.4% (n = 360,000) | inhibition, % at 11.9 µM | methionyl-tRNA synthetase (Trypanosoma brucei brucei);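 active = inhibition above a per-plate cutoff of the control wells' mean inhibition plus 3 SD, cut at about 5.5% in these data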;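 also: 0% = DMSO wells median and 100% = median of wells with control inhibitor compound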
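Material: T. brucei methionyl-tRNA synthetase, purified; reagent: substrates ATP, L-methionine and bulk Escherichia coli tRNA; dosing: 11.9 µM single point; timing: 15 min plus 2 h at 25 °C; detection: luminescence of leftover ATP; evaluation: % inhibition; control set: DMSO-only wells as low control; replicates: singlicate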
CHOP inh – inhibitors of CHOP promoter induction, primary screen, cell-based, unfolded protein response, luciferase reporter; CHO-K1 CHOP-promoter luciferase, tunicamycin-induced, 15-18 h; inhibition, % at 10 µM; actives 3.8% (n = 220,000);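 active = compounds that reduced the stress-induced luciferase reporter signal by more than about 70% of percent inhibition, limit read from the data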;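 also: 0% = tunicamycin plus vehicle and 100% = wells without tunicamycin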
CHOP UPR activ – activators of apoptotic CHOP UPR arm, primary screen, cell-based, CHO-CHOP luciferase reporter, luminescence, uHTS | UPR activation; percent of tunicamycin response over DMSO baseline | activation, % at 10 µM | actives 0.34% (n = 330,000) | AID 449763, 2010;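 active = at 10 µM dose, activation of 40% or more, normalized to positive control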;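 also: 100% = tunicamycin at 10 µg/mL and 0% = DMSO alone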
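Dosing – one dose, 10 µM in 0.5% DMSO · System – CHO-CHOP cells, stable luciferase reporter of PERK-eIF2a-CHOP signalling · Input – 500 cells/well · Control set – tunicamycin 10 µg/mL final as positive, DMSO-only wells as negative · Timing – 6 h compound treatment, 37 °C · Measure – % activation vs tunicamycin · Technique – luminescence read with Steady-Glo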
UPR XBP1 act – activators of adaptive XBP1 UPR arm, primary screen, cell-based, CHO-XBP1 luciferase reporter, luminescence, uHTS; activation, % at 20 µM; actives 0.33% (n = 330,000); IRE1-XBP1 UPR activation; percent of tunicamycin response, DMSO as zero;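 active = versus positive control, 20 µM dose yields 30% or more activation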;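 also: 100% = tunicamycin at 10 µg/mL and 0% = DMSO only wells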
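Test system: CHO-XBP1 luciferase reporter cells | Buffer or medium: Serum-containing F12 medium, 10% FBS | Schedule: 6 h compound exposure at 37 °C, 5% CO2 | Detection: Steady-Glo luciferase glow luminescence, 10 min after reagent addition | Read-out basis: Activation, % of tunicamycin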
V-ATPase pHluor – regulators of yeast V-ATPase proton pumping, primary screen, pHLuorin cytosolic pH fluorescence; response, % at 10 µM; AID 504577, 2011; S. cerevisiae; actives 0.37% (n = 350,000); in the data active = response mostly above about 7.3%, no sharp cut-off; inactive = mostly below about 5.4%; also: actives read high
Active calls of the source: *; nt = no result shown; ! = not confirmed by another sample. The entries come from a sample that favours hits as a whole.

SMILES	TbMetRS inhib	CHOP inh	CHOP UPR activ	UPR XBP1 act	V-ATPase pHluor
Cc1ccc(-c2cc(N)n3nc(-c4ccc(C)cc4)cc3n2)cc1	-1	74*	0	-2	-3
O=C(C[C@@H]1C=C[C@H](NC(=O)Cc2ccccn2)[C@@H](CO)O1)NCCc1ccccc1	0	nt	nt	nt	nt
N#C/C(=C\Nc1ccc2cn[nH]c2c1)c1nc(-c2ccccc2)cs1	-1	-66	nt	nt	1
N#Cc1nc(-c2ccc(F)cc2)oc1NCc1cccc2c1OCO2	0	84*	0	1	0
CCCCCCOc1ccc(-c2ccc(C#N)cn2)cc1	0	74*	1	-2	-2
CC1CC(C)CN(C(=O)/C(=C\c2ccccc2)c2ccccc2)C1 (stereo not drawn)	-1	68	1	-2	-2
Cc1ccn2c(Nc3ccccc3C)c(-c3ccccn3)nc2c1	-1	88*	16	11	-2
COCCNC(=O)C1CCCN(Cc2ccc(-c3ccccc3)cc2)CC1 (stereo not drawn)	0	nt	nt	nt	nt
O=C1C(Cl)=C(N2CCN(Cc3ccccc3)CC2)C(=O)N1c1ccccc1	0	54	0	0	4
Cc1ccc(Sc2cnc3ccccc3n2)cc1	0	86*	3	1	0
O=C(/C=C/Nc1ccccc1)c1ccccc1	0	37	-5	-12	-11
BrC(=C\c1ccccc1)/C=N/Nc1ccc2nncn2n1	0	12	6	1	-1
C=CCN1C(=O)S/C(=C/c2ccc(Sc3nc4ccccc4[nH]3)o2)C1=O	0	38	1	0	-1
Cc1cc(NC(=O)COC(=O)c2oc3c(Cl)cccc3c2C)no1	0	74*	2	-1	1
Cc1cccc(C)c1NC(=O)C1(N(Cc2ccco2)C(=O)CC2NC(=O)NC2=O)CCCCC1 (stereo not drawn)	-1	77*	-1	-3	-6
Cc1ccc(C(=O)c2ccc(C(F)(F)F)cc2)cc1	nt	93*	-1	6	nt
Cc1ccc2nc(-c3ccccc3)cc(C(=O)N3CCN(S(=O)(=O)c4c(C)noc4C)CC3)c2c1	0	nt	1	2	1
Cc1[nH]c2c(Br)cccc2c1[C@H]1[C@@H](CC#N)C1(C)C	-2	72*	0	4	1
CCN(Cc1ccccc1)c1ccccc1	0	nt	nt	nt	3
CCOC(=O)C1=C(c2ccccc2)OC(N)=C(C#N)C1c1cccnc1 (stereo not drawn)	0	-8	1	0	1
CCn1c(SCC(=O)NCc2ccccc2)nnc1-c1ccccc1O	0	82*	-2	-4	-1
Cc1ccc(NC(=O)C(C)Sc2nc(=O)cc(N)n2-c2ccccc2)cc1 (stereo not drawn)	0	73*	-1	0	2
CCCCCc1c(C)nc(N2CCc3ccccc32)[nH]c1=O	-1	73*	nt	nt	1
O=C(CSc1nc2scc(-c3ccco3)c2c(=O)n1-c1ccccc1)NCC1CCCO1 (stereo not drawn)	-1	100*	4	-1	1
CC(C)CC(=O)NC(NC(=S)Nc1sc2c(c1C#N)CCCC2)C(Cl)(Cl)Cl (stereo not drawn)	-1	79*	2	-1	7
SMILES	TbMetRS inhib	CHOP inh	CHOP UPR activ	UPR XBP1 act	V-ATPase pHluor
O=C(NN=Cc1c(O)ccc2ccccc12)c1ccc2c(c1)OCO2	0	nt	0	4	-3
CCOC(=O)C1(CCc2ccccc2)CCN(Cc2c(O)cccc2OC)CC1	-2	73*	-3	-5	-3
Cc1ccc(NC(CNS(=O)(=O)c2ccc(Cl)cc2)c2ccccc2)cc1 (stereo not drawn)	-1	104*	-2	-5	2
CC1CCCCN1C(=O)/C(=C\c1ccccc1)c1ccccc1 (stereo not drawn)	0	88*	2	-1	-5
Cc1nn(C)c(Cl)c1C(=O)NCC(=O)NCc1ccccc1	-1	11	2	-1	-3
N#CC(C#N)=C1C=C2C=C(N3CCCCCC3)CCC2CC1 (stereo not drawn)	2	9	nt	nt	234*
COc1ccc(CNC(=O)COC(=O)C2CCC(C(C)(C)C)CC2)cc1 (stereo not drawn)	-1	90*	-1	-1	3
COc1cc(OC)c2c(N)c(C#N)c(C(F)(F)C(F)(F)F)nc2c1	0	60	-1	-2	-3
Cn1c(SCc2ccc(Cl)cc2)nc(C(F)(F)F)cc1=O	0	73*	-1	0	-2
CCOC(=O)c1cnn(-c2cc(C)c3ccccc3n2)c1N	0	47	7	-2	2
COc1ccccc1C(=O)COC(=O)C1(C)CC1(Cl)Cl (stereo not drawn)	0	nt	2	2	1
CC/C(=N\N=C1\SC(C)C(=O)N1Cc1ccco1)c1ccccc1 (stereo not drawn)	0	13	1	-2	2
COc1ccc(O)c(C(=O)CC(=O)c2ccccc2C)c1	0	104*	4	4	-1
CCOC(=O)C1=C(c2ccccc2)NC(SCC(=O)Nc2ccccc2C)=C(C#N)C1c1ccco1 (stereo not drawn)	0	43	1	-1	2
CCc1ccc2c(Cl)c(C(=O)N/N=C/c3c[nH]c4ccccc34)sc2c1	-1	71*	5	-3	11
CCC(OC(=O)CC1Sc2ccccc2NC1=O)C(=O)NCC1CCCO1 (stereo not drawn)	-1	0	-3	-3	5
O=S(=O)(Nc1cccc(CCc2ccccn2)c1)c1ccc2ccccc2c1	-1	84*	nt	nt	2
CCCn1c(C)nc2c(c1=O)c1nc3ccccc3nc1n2CCC1=CCCCC1	-1	89*	2	2	5
COc1cccc(NC(=S)N/N=C2/CCCCc3ccccc32)c1	-1	-31	nt	nt	1
CCCCNC(=O)c1[nH]c(=O)cnc1-c1ccccc1	0	nt	nt	nt	nt
CCC(CC)C(=O)N1c2ccc(F)cc2CCC1C (stereo not drawn)	0	52	1	-3	1
C=CC[n+]1c(-c2ccc(C)cc2)csc1Nc1ccc(NC(C)=O)cc1	0	85*	nt	nt	4
CCN(c1ccccc1)S(=O)(=O)c1ccc(NCC2COc3ccccc3O2)nc1 (stereo not drawn)	0	85*	2	-1	-3
CCOC(=O)c1c(C)n(C(=O)c2ccco2)c(=O)n1C(=O)c1ccco1	-1	85*	-1	-1	-1
Cc1ccc(C)n1-n1c(C)nc2sc(-c3ccccc3)cc2c1=O	-1	77*	2	-4	-7
CCCCN(C=O)c1c(CC)nc2ccc(C(=O)NCCc3ccccn3)cn12	0	nt	nt	nt	nt
